According to ChEMBL document CHEMBL3232764, “Influence of the adamantyl moiety on the activity of biphenylacrylohydroxamic acid-based HDAC inhibitors” (Eur J Med Chem, 2014):
Activity calls are given as the source filed them. No cut-off for these calls is given here.

Tests used:
[1] = biological target: Histone deacetylase 4 (Homo sapiens, UniProt P56524); assay: Inhibition of human HDAC4 using fluorogenic tetrapeptide RHKKAc as substrate
[2] = biological target: Histone deacetylase 1 (Homo sapiens, UniProt Q13547); assay: Inhibition of human HDAC1 using fluorogenic tetrapeptide RHKKAc as substrate
Chain of Histone deacetylase 1 (Q13547 whole entry): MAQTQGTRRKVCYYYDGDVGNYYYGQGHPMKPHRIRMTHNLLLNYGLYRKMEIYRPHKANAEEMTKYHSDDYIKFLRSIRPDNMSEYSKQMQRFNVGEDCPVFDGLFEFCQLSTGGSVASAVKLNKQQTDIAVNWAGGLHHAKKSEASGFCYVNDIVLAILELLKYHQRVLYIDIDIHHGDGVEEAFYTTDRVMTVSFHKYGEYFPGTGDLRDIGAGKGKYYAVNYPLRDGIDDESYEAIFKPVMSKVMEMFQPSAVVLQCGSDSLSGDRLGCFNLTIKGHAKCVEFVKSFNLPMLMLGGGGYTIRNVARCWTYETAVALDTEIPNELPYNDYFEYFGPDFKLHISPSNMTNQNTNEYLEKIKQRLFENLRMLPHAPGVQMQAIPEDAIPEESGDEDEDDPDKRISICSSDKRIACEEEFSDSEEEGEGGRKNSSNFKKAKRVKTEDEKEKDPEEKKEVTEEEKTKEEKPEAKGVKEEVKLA

[3] = biological target: Histone deacetylase 3 (Homo sapiens, UniProt O15379)
Chain of Histone deacetylase 3 (O15379 whole entry): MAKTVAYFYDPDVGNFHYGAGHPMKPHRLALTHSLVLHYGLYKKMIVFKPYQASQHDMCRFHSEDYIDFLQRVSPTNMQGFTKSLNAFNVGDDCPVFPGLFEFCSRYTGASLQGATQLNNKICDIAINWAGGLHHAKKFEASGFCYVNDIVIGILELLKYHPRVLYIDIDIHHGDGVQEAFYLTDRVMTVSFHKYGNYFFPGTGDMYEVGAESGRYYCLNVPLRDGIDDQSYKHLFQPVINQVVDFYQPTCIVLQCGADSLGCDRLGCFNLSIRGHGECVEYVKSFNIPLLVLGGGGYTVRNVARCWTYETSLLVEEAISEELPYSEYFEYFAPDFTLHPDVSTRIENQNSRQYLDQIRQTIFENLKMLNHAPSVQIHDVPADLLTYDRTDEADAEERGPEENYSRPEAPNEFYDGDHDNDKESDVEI

[4] = biological target: T1, Histone deacetylase 7 (Homo sapiens, UniProt Q8WUI4); assay: Inhibition of human HDAC7 using fluorogenic tetrapeptide RHKKAc as substrate
T1 sequence (Q8WUI4 whole entry): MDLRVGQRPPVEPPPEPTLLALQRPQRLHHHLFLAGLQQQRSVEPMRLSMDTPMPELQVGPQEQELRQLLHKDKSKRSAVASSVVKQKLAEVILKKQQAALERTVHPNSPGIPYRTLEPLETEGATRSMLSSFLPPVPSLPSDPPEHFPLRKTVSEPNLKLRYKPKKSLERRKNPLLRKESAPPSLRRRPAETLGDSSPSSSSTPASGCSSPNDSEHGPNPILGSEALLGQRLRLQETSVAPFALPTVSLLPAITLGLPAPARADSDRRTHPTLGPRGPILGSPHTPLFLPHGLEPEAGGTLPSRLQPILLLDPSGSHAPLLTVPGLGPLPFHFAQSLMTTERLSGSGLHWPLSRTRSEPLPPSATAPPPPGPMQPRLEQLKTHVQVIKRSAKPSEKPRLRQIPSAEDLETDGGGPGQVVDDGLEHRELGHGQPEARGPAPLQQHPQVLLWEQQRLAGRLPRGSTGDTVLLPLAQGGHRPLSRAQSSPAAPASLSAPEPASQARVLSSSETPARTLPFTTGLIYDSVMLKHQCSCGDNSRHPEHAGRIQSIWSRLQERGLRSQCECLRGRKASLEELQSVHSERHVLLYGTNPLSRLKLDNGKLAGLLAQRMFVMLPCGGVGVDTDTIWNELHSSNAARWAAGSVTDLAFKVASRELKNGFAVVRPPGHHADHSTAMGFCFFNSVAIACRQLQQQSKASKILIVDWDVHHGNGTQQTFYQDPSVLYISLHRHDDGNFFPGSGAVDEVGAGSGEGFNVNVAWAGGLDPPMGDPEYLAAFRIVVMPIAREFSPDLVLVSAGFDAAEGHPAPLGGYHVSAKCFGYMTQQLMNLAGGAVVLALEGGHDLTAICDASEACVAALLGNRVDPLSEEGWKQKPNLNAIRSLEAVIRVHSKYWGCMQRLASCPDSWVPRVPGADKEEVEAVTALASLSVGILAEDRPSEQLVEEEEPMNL

[5] = system: IGROV-1; assay: Cell cycle arrest in human IGROV1 cells assessed as accumulation at S phase at IC80 after 24 hrs by propidium iodide staining-based flow cytometry (reference value: 36.81%); format: functional
Summary of the method: (§1)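 Cell-cycle distribution in IGROV-1 cells read by flow cytometry of propidium iodide–stained cells.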

[6] = biological target: Histone deacetylase 2 (Homo sapiens, UniProt Q92769); format: cell-based, HeLa
Chain of Histone deacetylase 2 (Q92769 whole entry): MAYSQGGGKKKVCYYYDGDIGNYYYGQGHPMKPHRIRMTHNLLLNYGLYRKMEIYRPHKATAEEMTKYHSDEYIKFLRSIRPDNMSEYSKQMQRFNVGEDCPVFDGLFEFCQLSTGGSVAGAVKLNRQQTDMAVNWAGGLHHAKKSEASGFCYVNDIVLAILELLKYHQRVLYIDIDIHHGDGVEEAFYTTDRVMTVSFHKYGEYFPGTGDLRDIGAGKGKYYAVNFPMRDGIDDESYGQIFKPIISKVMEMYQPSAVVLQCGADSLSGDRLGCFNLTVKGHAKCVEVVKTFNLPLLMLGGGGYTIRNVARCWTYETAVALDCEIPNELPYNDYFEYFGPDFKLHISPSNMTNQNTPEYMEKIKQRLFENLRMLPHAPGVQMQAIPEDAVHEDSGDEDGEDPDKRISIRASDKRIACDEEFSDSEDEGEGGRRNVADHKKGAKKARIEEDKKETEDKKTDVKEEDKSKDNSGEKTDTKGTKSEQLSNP

[7] = cells; format: functional, cell-based; details: Homo sapiens, NCI-H460, 72 h
[8] = Cell cycle arrest in human IGROV1 cells assessed as accumulation at G2/M phase at IC80 after 24 hrs by propidium iodide staining-based flow cytometry (reference value: 13.21%); format: functional; details: IGROV-1; summary of the method: as §1
[9] = system: IGROV-1; assay: Cell cycle arrest in human IGROV1 cells assessed as accumulation at G1 phase at IC80 after 24 hrs by propidium iodide staining-based flow cytometry (reference value: 49.98%); format: functional; summary of the method: as §1
[10] = biological target: T2, Protein deacetylase HDAC6 (Homo sapiens) (UniProt Q9UBN7); assay: Inhibition of HDAC6 in human IGROV1 cells assessed as increase in tubulin acetylation at IC80 after 4 to 24 hrs by Western blot analysis; format: cell-based; details: IGROV-1
T2 sequence (whole entry): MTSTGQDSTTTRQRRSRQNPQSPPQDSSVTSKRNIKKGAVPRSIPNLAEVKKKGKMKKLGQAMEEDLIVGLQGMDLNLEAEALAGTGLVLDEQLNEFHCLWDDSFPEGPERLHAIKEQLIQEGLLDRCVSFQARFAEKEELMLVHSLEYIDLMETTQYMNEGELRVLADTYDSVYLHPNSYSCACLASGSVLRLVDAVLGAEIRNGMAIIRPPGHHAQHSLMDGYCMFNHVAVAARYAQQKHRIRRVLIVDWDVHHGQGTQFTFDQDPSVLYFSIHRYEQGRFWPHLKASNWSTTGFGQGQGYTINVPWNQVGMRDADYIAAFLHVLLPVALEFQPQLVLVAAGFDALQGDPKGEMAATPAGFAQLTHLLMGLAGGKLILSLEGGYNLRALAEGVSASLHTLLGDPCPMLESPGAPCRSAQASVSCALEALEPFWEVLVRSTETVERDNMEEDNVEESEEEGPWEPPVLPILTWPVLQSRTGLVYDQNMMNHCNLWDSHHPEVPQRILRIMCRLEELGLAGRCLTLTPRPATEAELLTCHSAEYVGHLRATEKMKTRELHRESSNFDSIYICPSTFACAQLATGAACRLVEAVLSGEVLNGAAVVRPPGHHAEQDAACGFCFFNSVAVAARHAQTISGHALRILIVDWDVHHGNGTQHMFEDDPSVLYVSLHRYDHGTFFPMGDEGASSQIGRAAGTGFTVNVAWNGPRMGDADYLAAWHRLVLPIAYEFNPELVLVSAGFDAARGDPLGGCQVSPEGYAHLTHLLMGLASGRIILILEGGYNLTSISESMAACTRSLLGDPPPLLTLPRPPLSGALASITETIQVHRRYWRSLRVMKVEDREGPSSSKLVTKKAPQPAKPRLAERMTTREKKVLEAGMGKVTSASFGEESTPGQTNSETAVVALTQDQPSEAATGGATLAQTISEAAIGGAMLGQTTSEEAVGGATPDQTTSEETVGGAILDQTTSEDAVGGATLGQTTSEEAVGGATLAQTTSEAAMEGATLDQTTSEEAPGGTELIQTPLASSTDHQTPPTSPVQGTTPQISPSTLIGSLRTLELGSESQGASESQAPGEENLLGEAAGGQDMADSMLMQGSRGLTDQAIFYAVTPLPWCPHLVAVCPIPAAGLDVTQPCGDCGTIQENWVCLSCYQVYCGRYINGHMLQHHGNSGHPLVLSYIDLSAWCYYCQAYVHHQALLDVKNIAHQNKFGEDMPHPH
Summary of the method: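 Cells treated with various concentrations of HDAC inhibitors, collected, lysed and analysed by Western blotting.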

[11] = Antiproliferative activity against p53 defective cis-platinum-resistant human IGROV1/Pt1 cells assessed as growth inhibition after 72 hrs; format: functional, cell-based; details: IGROV-1/Pt1, 72 h
Summary of the method: (§2)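 Log-phase cells seeded in duplicate in 6-well plates; drug added 24 h after seeding. Cells harvested 72 h after drug exposure and counted with a cell counter. IC50 = drug concentration giving 50% reduction in cell number versus untreated control.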

[12] = system: IGROV-1; assay: Antiproliferative activity against human IGROV1 cells assessed as growth inhibition after 72 hrs; format: functional, cell-based; details: IGROV-1, 72 h; summary of the method: as §2

Chain of Histone deacetylase 4 (P56524 whole entry): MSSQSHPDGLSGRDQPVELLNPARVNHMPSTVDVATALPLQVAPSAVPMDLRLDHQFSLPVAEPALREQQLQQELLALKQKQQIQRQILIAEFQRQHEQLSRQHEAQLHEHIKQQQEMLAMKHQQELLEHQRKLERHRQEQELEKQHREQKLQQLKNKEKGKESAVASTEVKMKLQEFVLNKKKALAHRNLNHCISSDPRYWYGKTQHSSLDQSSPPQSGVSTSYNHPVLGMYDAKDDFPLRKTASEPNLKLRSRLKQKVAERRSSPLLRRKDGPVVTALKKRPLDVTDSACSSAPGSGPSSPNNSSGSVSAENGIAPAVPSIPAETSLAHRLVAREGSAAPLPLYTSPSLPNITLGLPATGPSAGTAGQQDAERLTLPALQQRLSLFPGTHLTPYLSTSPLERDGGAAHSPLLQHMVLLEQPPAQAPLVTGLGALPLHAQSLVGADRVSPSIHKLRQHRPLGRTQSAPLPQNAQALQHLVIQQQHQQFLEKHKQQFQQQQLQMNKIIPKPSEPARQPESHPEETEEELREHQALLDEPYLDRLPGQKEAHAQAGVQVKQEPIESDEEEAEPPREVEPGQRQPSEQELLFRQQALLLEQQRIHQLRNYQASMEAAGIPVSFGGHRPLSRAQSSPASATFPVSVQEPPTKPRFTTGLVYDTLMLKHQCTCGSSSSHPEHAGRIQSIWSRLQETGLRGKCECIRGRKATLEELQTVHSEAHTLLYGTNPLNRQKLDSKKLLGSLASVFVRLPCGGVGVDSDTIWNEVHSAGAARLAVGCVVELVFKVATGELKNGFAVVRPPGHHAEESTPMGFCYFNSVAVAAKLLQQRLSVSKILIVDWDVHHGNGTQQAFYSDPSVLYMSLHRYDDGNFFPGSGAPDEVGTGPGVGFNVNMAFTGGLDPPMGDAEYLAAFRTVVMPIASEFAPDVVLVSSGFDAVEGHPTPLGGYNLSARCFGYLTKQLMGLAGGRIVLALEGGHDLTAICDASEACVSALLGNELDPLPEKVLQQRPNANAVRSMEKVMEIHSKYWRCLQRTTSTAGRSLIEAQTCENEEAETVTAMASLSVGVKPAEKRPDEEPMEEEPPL

| SMILES | IC50 [1] | IC50 [2] | IC50 [3] | IC50 [4] | Activity [5] | IC50 [6] | IC50 [7] | Activity [8] | Activity [9] | Activity [10] | IC50 [11] | IC50 [12] |
| --- | --- | --- | --- | --- | --- | --- | --- | --- | --- | --- | --- | --- |
| COc1ccc(-c2ccc(/C=C/C=C/C(=O)NO)cc2)cc1 | > 100 µM | > 100 µM | > 100 µM | > 100 µM |  |  |  |  |  |  |  |  |
| COc1ccc(-c2ccc(/C=C/C=C/C(=O)NO)cc2)cc1C12CC3CC(CC(C3)C1)C2 | > 100 µM | 60.1 µM | > 100 µM |  | 22.18% | > 10 µM | 1.4 µM | 7.46% | 70.35% | inactive | 2.03 µM | 1.3 µM |
